From ChEMBL document CHEMBL4513216, “Probing the Open Global Health Chemical Diversity Library for Multistage-Active Starting Points for Next-Generation Antimalarials” (ACS Infect Dis, 2020)

Test: Toxicity liver stage against HepG2, at 10uM
Type: cell-based
Design: test concentration 10 uM, cell line HepG2-A16-CD81EGFP
Details: human, HepG2-A16-CD81EGFP cells; read-out: INHIBITION
Outline: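 Uninfected HepG2-A16-CD81EGFP cells, 3 × 10^3 per well, 1536-well, plated on prespotted compound at 10 μM final, parasite-free screening media added to match infected plates; puromycin 10 μM positive, DMSO 0.5% negative; run in parallel with 48 h PbLuc assay at 37 °C, 5% CO2; viability by CellTiter-Glo luminescence, normalized to controls.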

Row | SMILES | cytotoxicity at 10 µM [%]
1 | O=C(CC1[C@H]2CN(c3ncccn3)C[C@@H]12)Nc1cccnc1 (some centres not stated) | -1.55
2 | O=C(NC1CC(F)(F)C1)[C@]12COC[C@H]1CN(Cc1ccsc1)C2 | -109
3 | CCCNc1ncc(C2CC(=O)NCc3nc4ccccn4c32)cn1 (configuration not stated) | -3.69
4 | CC(C)CN1CCC(NC(=O)c2ccc(F)cc2Cl)CC1 | -17.1
5 | Cc1nccn1CCCN1CCCC(c2ccccc2)C1 (configuration not stated) | -24.8
6 | CN(C)C(=O)CN1CCCN(CC2CCOc3ccccc3C2)CC1 (configuration not stated) | -3.42
7 | O=C(N1CCC(O)(C(F)(F)F)C1)C1(c2ccc(Cl)cc2)CC1 (configuration not stated) | 9.64
8 | CN1CCC(c2cc(CCO)ncn2)C1 (configuration not stated) | 4.87
9 | CC1CCN(C(=O)CN2CC(c3nc(C4CC4)no3)C2)CC1 | -6.6
10 | CCCOC(=O)N1CCC(c2nnc(Cn3cccn3)n2C2CC2)CC1 | -8.52
11 | Cc1oc(C(=O)O)cc1S(=O)(=O)Nc1cc(Br)ccc1Cl | 0.386
12 | CCCc1cc(C(=O)N[C@H](C)[C@@H](O)c2ccc(O)cc2)n(C)n1 | 1.48
13 | Cc1ccn(-c2ccc(N3CCN(Cc4ccccn4)CC3)nn2)n1 | 5.6
14 | CCCn1cc(CN2CCOCC2c2[nH]ncc2C)cn1 (configuration not stated) | 0.325
15 | O=C1CC(c2cccnc2)C2(CCN(C(=O)N3CCOCC3)CC2)N1 (configuration not stated) | -79.5
16 | CC(C)N1c2sc(-c3ccccc3)nc2CC1C(=O)NC1CCCC1 (configuration not stated) | 10.3
17 | CCc1c(C)noc1-c1cnc(NC2CC2)nc1-c1cnc(C)cn1 | -29
18 | O=C(O)c1cnc(OCC2CC2)c(Br)c1 | 9.38
19 | CC(O)CN1CCN(Cc2nnc(C3CC3)o2)CC1 (configuration not stated) | -10
20 | Cc1cc(CN2C[C@@H]3COC[C@]3(CNC(=O)c3ccno3)C2)no1 | 1.18
21 | COCC(=O)NC(C)Cc1cccc(Br)c1 (configuration not stated) | -8.21
22 | Cn1cc(CN2CCC3(CC2)CC(Nc2nccs2)CO3)cn1 (configuration not stated) | -79.6
23 | CC(NCC1CCN(CCO)CC1)c1cccc(Cl)c1 (configuration not stated) | -12.5

Row | SMILES | cytotoxicity at 10 µM [%]
24 | Cc1nc2ncccn2c1C(=O)N1CCc2[nH]cnc2C1 | 7.94
25 | O=C(c1c[nH]c(=O)c(Cl)c1)N1CCc2ccccc2C1 | -11.1
26 | O=C(NCC1CC1)[C@@H]1CC[C@@H]2[C@@H](CCN2Cc2ccc(F)c(F)c2)O1 | 8.33
27 | Cn1c(C2CCCN2C(=O)CN2CCCC2=O)nc2ccccc21 (configuration not stated) | -3.47
28 | CCOCC1CN(C(=O)N2CCCC2)Cc2cnn(CC)c21 (configuration not stated) | -77.5
29 | O=C(c1cn(-c2ccccc2)nn1)N1CCOCC(O)C1 (configuration not stated) | 2.35
30 | O=C(NC1(c2nccs2)CCCC1)c1cc(C2CC2)[nH]n1 | 2
31 | N#Cc1ccc(CC(=O)N2CCC(Nc3cccnn3)CC2)cc1 | -4.11
32 | c1csc(CN2Cc3nccn3CC(Cn3cncn3)C2)n1 (configuration not stated) | -9.35
33 | Cc1csc(CNC(=O)N2CCN(Cc3ccco3)CC2)n1 | 0.702
34 | CCC(C)(C)CC(=O)NC(C)C(=O)Nc1ccc(-n2cncn2)cc1 (configuration not stated) | 3.47
35 | CCC[C@@H]1CN(C(=O)c2cnc3ccccc3c2)C[C@H]1NS(C)(=O)=O | -11.1
36 | CCc1cc(NC2CCOCC2)n2nc(C)c(C)c2n1 | 0.551
37 | Cc1ccc(N2CCCc3sc(C(=O)NCCO)nc32)nn1 | 13.3
38 | Cc1nccn1CCCN1CCCC(c2nccn2C)C1 (configuration not stated) | -10.3
39 | CCOC(=O)c1sc(NC(=O)CN2C(=O)CCC2=O)c(C#N)c1C | -6.93
40 | Cc1cccc2c1nc(COCC(=O)O)n2-c1ccsc1 | -0.793
41 | Cc1ccsc1C1CC(=O)Nc2c1cnn2C(C)C (configuration not stated) | -7.7
42 | CC(C)(CNC(=O)C1CCCN1S(C)(=O)=O)N1CCOCC1 (configuration not stated) | 2.72
43 | Cc1cccc(CN2Cc3ccnn3CC(COCC3CC3)C2)n1 (configuration not stated) | 2.13
44 | O=C(Nc1ccccc1)[C@H]1C[C@H]2CN(S(=O)(=O)C3CC3)C[C@@H]1O2 | 4.44
45 | Cc1cc(NC(=O)C(C)Nc2ccn(Cc3ccccn3)n2)on1 (configuration not stated) | -2.06
46 | Cn1cc(CC(=O)N2CCCC(n3cncn3)C2)cn1 (configuration not stated) | -3.54

Row | SMILES | cytotoxicity at 10 µM [%]
47 | Cc1cc(N2CCC3(CCC(=O)N(CC4CC4)C3)CC2)nc(N)n1 | 6.92
48 | Cc1csc(CCNCc2cnc3c(c2)c(C)nn3C)n1 | 5.76
49 | CCc1cnc(N2CC3(CCN(S(=O)(=O)C4CC4)C3)C2)nc1 | -109
50 | Cc1cnn(C2CCCN(C(=O)Cc3c(C)nn(C)c3C)C2)c1 (configuration not stated) | -6.71
51 | CC(O)CNCc1ccc(OCc2ccc3c(c2)OCCO3)cc1 (configuration not stated) | -4.61
52 | Cc1cnn(CCC(=O)N2CCCC(c3nc(C)c(C)s3)C2)c1 (configuration not stated) | -19.2
53 | Cc1ccc(CN2CCn3cc(CN(C)Cc4ccco4)nc3C2)o1 | -1.09
54 | Cc1nn(CCC#N)c(C)c1[C@@H]1C=C[C@@H](NCc2ccc(F)cc2)C1 | 2
55 | c1cnc(N2CCCC(NCc3ccc(-n4ccnc4)cc3)C2)nc1 (configuration not stated) | -7.55
56 | CC(O)(CNC(=O)c1cccnc1-n1cccn1)c1ccsc1 (configuration not stated) | 2.38
57 | Cc1nc(C(C)N(C)Cc2nc(CCC(C)C)no2)c(C)s1 (configuration not stated) | -4.76
58 | Cc1ncccc1C(=O)Nc1cccc(C[S+](C)[O-])c1C (configuration not stated) | 4.08
59 | CC(=O)c1ccc(CNC(=O)c2cc(C#N)cn2C)nc1C | 5.44
60 | Cc1cnn(CCNCc2cc(C)no2)c1 | 8.77
61 | CC(C)NC(=O)Cn1cc(OCc2ccc(F)cc2)c(=O)cc1CO | 4.74
62 | c1cnn(CC2CCCN2Cc2nc(-c3ccoc3)no2)c1 (configuration not stated) | -7.07
63 | O=C(C(c1ccccc1)S(=O)(=O)c1ccccn1)N1CCCC1 (configuration not stated) | 7.27
64 | N#Cc1ccc(CN2CCCC(Cn3cncn3)C2)c(F)c1 (configuration not stated) | 0.762
65 | OC1(CN2CCc3nnc(Cc4cccnc4)n3CC2)CCCNC1 (configuration not stated) | 21.7
66 | c1ccc(OCc2nnc3n2CCN(CC2CCOCC2)C3)nc1 | 1.65
67 | CCOc1cncc(N2CCN(c3ccccc3F)CC2)n1 | -0.0195
68 | O=C(NCC1CCN(Cc2cc3ccccc3[nH]2)C1)C1CCCCC1 (configuration not stated) | 9.81
69 | Cc1nn2c(N3CCC(C(N)=O)CC3)cc(-c3ccccc3)nc2c1C | -2.83

Row | SMILES | cytotoxicity at 10 µM [%]
70 | Cc1cnc(CNC(=O)C2CCOc3ccccc3C2)cn1 (configuration not stated) | -2.21
71 | Cc1cc(NC(=O)CNC2CCc3ncnn3C2)on1 (configuration not stated) | 6.47
72 | O=C(Cc1ccsc1)N1CCC(n2nc(-c3ccco3)ccc2=O)CC1 | -8.98
73 | COCC1CN(C(=O)c2cccn2C)Cc2nccn2C1 (configuration not stated) | 6.92
74 | CSC(C)C(=O)N1CCCN(Cc2cnn(C(C)C)c2)CC1 (configuration not stated) | -6.29
75 | COCCC(=O)N1CCC(Nc2ncc(Cl)cn2)CC1 | -6.74
76 | CC(C)(C(=O)NCCCC(N)=O)c1cccc(Br)c1 | 4.23
77 | CN(C(=O)c1cccc(NCc2cccs2)c1)C(C1CC1)C1CC1 | 8.41
78 | Cn1cnnc1CNC(=O)C1CCCN(Cc2ccccc2)C1 (configuration not stated) | 3.57
79 | N#Cc1ccc(CNCC(C(=O)N2CCOCC2)c2ccccc2)cc1 (configuration not stated) | -11.9
80 | Cc1cc(=O)n2ncnc2n1CC(O)c1cc(F)ccc1F (configuration not stated) | 1.7
81 | COCCCNC(=O)Cn1nnc(-c2cc3ccccc3o2)n1 | 6.43
82 | CCN(Cc1ccccc1)C(=O)c1cc(C2CCCN2C)ccn1 (configuration not stated) | -14.2
83 | Cn1cc(CNS(=O)(=O)c2cc(F)ccc2F)cn1 | -0.439
84 | CN(C(=O)CNCCn1cccn1)C1(C#N)CCCCC1 | 2.04
85 | Cc1noc(C2CCCN(C(=O)c3ccc(N(C)C)nc3)C2)n1 (configuration not stated) | -4.69
86 | COc1cc(CCC(=O)N2CCC(c3cnccn3)CC2)on1 | 3.1
87 | CS(=O)(=O)CCN1C[C@H](NC(=O)c2cnc(O)cn2)[C@@H](C2CC2)C1 | 9.24
88 | O=S1(=O)COCCN1Cc1ccc(F)c(C(F)(F)F)c1 | 7.52
89 | NC(=O)c1cnc2n1CCN(C(=O)c1ccc(Cn3cccc3)cc1)C2 | -1.5
90 | Cc1nc(C)c(C(=O)N2CCc3c(C)cccc32)o1 | -2.28
91 | Cc1noc(Cl)c1CCC(=O)N1CCN(CC(C)(C)O)CC1 | 1.61
92 | Clc1cncc(N2CCCC2c2nnc3n2CCCCC3)n1 (configuration not stated) | -7.44

Row | SMILES | cytotoxicity at 10 µM [%]
93 | CC1=N[C@@]2(CC[C@@H]3CN(C(=O)NC(C)C)C[C@@H]32)C(=O)N1CC1CC1 | 7.1
94 | CC(O)CC(C)(C)CNC(=O)NCc1cccc(-n2cncn2)c1 (configuration not stated) | -4.79
95 | COc1ccc(-c2cc(C(=O)Nc3nc[nH]n3)[nH]n2)cc1 | -12.1
96 | Cc1ccc(OCc2nc(CNCC3CN(C)CCO3)cs2)cc1 (configuration not stated) | -23.5
97 | O=C(N[C@H]1COC[C@@H]1N1CCCC1)c1c[nH]nc1C1CCCCC1 | -5.59
98 | CCc1ncc2c(n1)CN(Cc1cccc3c1OCCO3)CC2 | -8.42
99 | CCCOC1CCCN(C(=O)c2ccnc(N3CCN(C)CC3)c2)C1 (configuration not stated) | -5.7
100 | CC(C(=O)NC1CC1)S(=O)(=O)Cc1noc(C(C)(C)C)n1 (configuration not stated) | 9.42
101 | NC(=O)c1cccnc1N1C[C@H]2CC[C@@H](C1)N(Cc1ccccn1)C2=O | 7.94
102 | Cc1nc(CN2CCCC(NCc3cnn(C)c3)C2)no1 (configuration not stated) | -2.53
103 | COc1cccc(F)c1-c1c[nH]c(C)n1 | -0.654
104 | NC(=O)C1CN(C(=O)Cc2cccnc2)CCN(C2CCOCC2)C1 (configuration not stated) | -9.58
105 | CNC(=O)[C@@H]1C[C@H](N)CN1Cc1cc2cc(OC)ccc2nc1O | -6.69
106 | Cc1cc(CNc2ccc3nc(C)sc3c2)no1 | -5.2
107 | NC(=O)CNC(c1ccccc1)c1ccccc1 | -10.5
108 | CCCN1CCN(C(=O)C(C)n2cc(Br)cn2)CC1 (configuration not stated) | -18.8
109 | COc1ccccc1N1CCN(C(=O)CSCC2CC2)C(C)C1 (configuration not stated) | 4.06
110 | Cn1ccc(C(=O)N2CCCC2c2ccc3c(c2)OCCO3)cc1=O (configuration not stated) | 12.3
111 | CCC(=O)N1CCN(C(=O)NC2CCc3ccccc3C2)CC1 (configuration not stated) | -15.9
112 | COc1ccc(C)cc1CC(=O)Nc1cc(C)n[nH]1 | 0.503
